The source of these data is PMC9643332 (Bioorganic Chemistry, 2022).

In experiment [1] the target is T1, SARS-CoV-2 3CL^pro (Severe acute respiratory syndrome coronavirus 2, UniProt P0DTD1). Put plainly: biochemical. The format is biochemical. The note with it: for inhibition at 100 µM: read-out: inhibition against SARS-CoV-2 3CLpro.
The next experiment has as its target HCoV-229E 3CL^pro (Human coronavirus 229E, UniProt P0C6X1). Put plainly: biochemical.
In experiment [2] the target is Dipeptidyl peptidase IV (DPP-IV) (Homo sapiens, UniProt P27487). The experiment can be described thus: Human protease selectivity: DPP-IV inhibition in human plasma with GP-BAN probe. In kind it is biochemical. The following applies: 0, 1, 10, 100 μM. Summed up:
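Human plasma served as the DPP-IV source and was incubated 1 h with test compound at 0, 1, 10 or 100 μM in 0.1 M PBS, pH 7.4, 1 mM EDTA. Adding the DPP-IV-selective fluorogenic probe at 100 µM started the reaction. Fluorescence (ex 430 nm, em 535 nm) was read immediately over 20 min.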

Experiment [3] addresses T1, SARS-CoV-2 3CL^pro. The experiment can be described thus: CD spectroscopy, secondary structure content by CDNN. The following applies: 20 μM 3CLpro.
The target in experiment [4] is T2, human chymotrypsin C (CTRC) (Homo sapiens, UniProt Q99895).
T2 sequence (Q99895 30-268): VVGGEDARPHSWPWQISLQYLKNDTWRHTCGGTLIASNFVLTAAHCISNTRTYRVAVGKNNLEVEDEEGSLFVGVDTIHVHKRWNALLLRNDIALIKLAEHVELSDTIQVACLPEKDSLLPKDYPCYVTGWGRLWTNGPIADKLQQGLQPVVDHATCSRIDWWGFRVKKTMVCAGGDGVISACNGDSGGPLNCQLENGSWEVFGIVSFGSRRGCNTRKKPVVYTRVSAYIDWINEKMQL
The experiment can be described thus: Human protease selectivity: CTRC inhibition. The following applies: 0, 1, 10, 100 μM. The format is biochemical.

Experiment [5] has as its target T1, SARS-CoV-2 3CL^pro. The experiment can be described thus: Enzymatic inhibition assay in the presence of DTT or GSH. In kind it is biochemical. The note with it: 10 μM compound. Summed up: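 The thiol-dependence FRET assay preincubated SARS-CoV-2 3CLpro with test compound in reaction buffer (0.1 M PBS, 1 mM EDTA, pH 7.4), with 4 mM DTT or 1 mM GSH, or without either.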

The next experiment relates to SARS-CoV-2. The following applies: Huh7-ACE2, HeLa-ACE2 and A549-ACE2 cells; in the micromolar range, similar to Remdesivir; cited from earlier work.
For experiment [6], the target named is T1, SARS-CoV-2 3CL^pro. Put plainly: Fluorescence quenching assay. In kind it is binding. The following applies: 3 μM 3CLpro.
Experiment [7] addresses T1, SARS-CoV-2 3CL^pro. In kind it is biochemical.

“Also recorded” adds a separate entry of the source.

Dipeptidyl peptidase IV (DPP-IV), sequence (P27487 39-766): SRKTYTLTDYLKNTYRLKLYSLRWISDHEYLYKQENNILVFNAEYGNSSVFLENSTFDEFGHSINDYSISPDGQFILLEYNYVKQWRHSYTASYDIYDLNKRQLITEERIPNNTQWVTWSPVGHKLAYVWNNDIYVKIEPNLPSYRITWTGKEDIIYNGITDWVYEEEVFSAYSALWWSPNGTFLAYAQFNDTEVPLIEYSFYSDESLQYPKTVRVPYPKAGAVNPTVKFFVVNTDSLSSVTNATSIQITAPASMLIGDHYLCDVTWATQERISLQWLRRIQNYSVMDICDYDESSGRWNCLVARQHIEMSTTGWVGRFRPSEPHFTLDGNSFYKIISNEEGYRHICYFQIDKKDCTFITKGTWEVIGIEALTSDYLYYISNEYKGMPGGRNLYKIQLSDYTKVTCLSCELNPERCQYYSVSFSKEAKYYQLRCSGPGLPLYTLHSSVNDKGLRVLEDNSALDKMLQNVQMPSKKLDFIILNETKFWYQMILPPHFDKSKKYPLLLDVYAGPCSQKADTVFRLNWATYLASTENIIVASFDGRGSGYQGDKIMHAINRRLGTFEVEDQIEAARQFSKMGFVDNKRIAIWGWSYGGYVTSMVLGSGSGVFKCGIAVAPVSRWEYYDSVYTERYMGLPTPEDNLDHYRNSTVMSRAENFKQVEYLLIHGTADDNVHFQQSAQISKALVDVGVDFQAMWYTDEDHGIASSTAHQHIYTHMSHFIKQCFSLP
HCoV-229E 3CL^pro, sequence (P0C6X1 2966-3267): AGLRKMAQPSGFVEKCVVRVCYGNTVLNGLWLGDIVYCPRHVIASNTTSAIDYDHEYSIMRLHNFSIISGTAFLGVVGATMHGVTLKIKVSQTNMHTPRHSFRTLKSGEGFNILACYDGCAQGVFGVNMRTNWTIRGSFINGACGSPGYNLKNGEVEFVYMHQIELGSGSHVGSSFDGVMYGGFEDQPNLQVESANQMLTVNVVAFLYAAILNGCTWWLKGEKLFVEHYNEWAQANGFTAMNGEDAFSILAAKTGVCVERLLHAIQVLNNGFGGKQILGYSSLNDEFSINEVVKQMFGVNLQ

Broadly, the IC50 is the concentration that gives 50% inhibition. Low readings indicate higher potency, high ones lower potency. The inhibition is the percentage by which the read-out fell short of the control. For the molecule `CCCCCCCCCCCCCCCC[N+](C)(C)Cc1ccccc1` [Cetalkonium chloride], at SARS-CoV-2 3CL^pro [1], the half-maximal inhibitory concentration (IC50) amounted to 3.5 ± 0.47 µM and the inhibition at 100 µM was > 90%.
`CCCCCCCCCCCCCCCC[N+](C)(C)C` [Cetrimonium bromide]: on SARS-CoV-2 3CL^pro [1], the IC50 was determined as 12.8 ± 0.63 µM and the “inhibition of protease activity in primary screening” value (“inhibition of protease activity” below) was “significantly inhibit”.
On to `C[N+](C)(C)CCCCCCCCCC[N+](C)(C)C` [Decamethonium bromide], for which the IC50 on SARS-CoV-2 3CL^pro [1] was > 100 µM. Also, the “inhibition against SARS-CoV-2 3CLpro” value against SARS-CoV-2 3CL^pro [1] (100 µM) is “no inhibitory activity”.
On to `CCCCCCCCCCCC[N+](C)(C)CCOc1ccccc1` [Domiphen bromide], for which, at SARS-CoV-2 3CL^pro [1], it took 45.9 ± 16.5 µM to reach half-maximal inhibition (IC50) and the inhibition at 100 µM was > 90%.
In the case of `CCCCCCCCOc1ccccc1C(=O)Nc1ccc(C(=O)OCC[N+](C)(CC)CC)cc1` [Otilonium bromide], on SARS-CoV-2 3CL^pro [1], 27.7 ± 0.33 µM corresponded to half-maximal inhibition (IC50) and the “inhibition of protease activity” value is reported as “significantly inhibit”.
At HCoV-229E 3CL^pro, `CCCCCCCCCCCCCCCC[N+](C)(C)CCN(Cc1ccc(OC)cc1)c1ncccn1` [Thonzonium bromide] gave an IC50 of 6.47 µM. Besides, the “inhibitory activity towards DPP-IV” value in [2] is given as “didn’t exhibit inhibitory activity; also recorded: did not show measurable activity; also recorded: does not inhibit”. Besides, on SARS-CoV-2 3CL^pro [3] (50 μM Thonzonium bromide), the “Antiparallel (%)” value is on record as 18.60%, the “Parallel (%)” value was 6.30%, the “Random coil (%)” value is 30.70% and the “Total sum (%)” value is 95.40%. On SARS-CoV-2 3CL^pro [3] (50 μM Thonzonium bromide), the “α-helix (%)” value worked out at 25.50% and the “β-turn (%)” value turned out to be 14.20%. Besides, at SARS-CoV-2 3CL^pro [3] (100 μM Thonzonium bromide), the “Antiparallel (%)” value is given as 22.00%, the “Parallel (%)” value was determined as 6.20%, the “Random coil (%)” value amounted to 32.20% and the “Total sum (%)” value was 96.10%. In addition, at SARS-CoV-2 3CL^pro [3] (100 μM Thonzonium bromide), the “α-helix (%)” value came to 20.20% and the “β-turn (%)” value stood at 15.50%. Also, on SARS-CoV-2 3CL^pro [3] (200 μM Thonzonium bromide), the “Antiparallel (%)” value is listed as 33.60%, the “Parallel (%)” value is on record as 6.30%, the “Random coil (%)” value is reported as 34.00% and the “Total sum (%)” value amounted to 102.10%. Besides, on SARS-CoV-2 3CL^pro [3] (200 μM Thonzonium bromide), the “α-helix (%)” value is given as 12.30% and the “β-turn (%)” value was 15.90%. Further, at SARS-CoV-2 3CL^pro [1], the “inhibition of protease activity” value is recorded as “significantly inhibit”. In addition, the “inhibitory activity towards CTRC” value in [4] is listed as “didn’t exhibit inhibitory activity; also recorded: did not show measurable activity; also recorded: does not inhibit”. Also, the “inhibition against SARS-CoV-2 3CLpro in the presence of GSH” value at SARS-CoV-2 3CL^pro [5] (1 mM GSH) was “potent inhibition”. For the same molecule, the “inhibition against SARS-CoV-2 3CLpro in the presence of DTT” value at SARS-CoV-2 3CL^pro [5] (4 mM DTT) is recorded as “potent inhibition”. In addition, in the experiment on SARS-CoV-2, the “antiviral effect against SARS-CoV-2 in cells” value was “effective against SARS-CoV-2”. The “KSV (Stern-Volmer quenching constant)” value at SARS-CoV-2 3CL^pro [6] was found to be 39600 L/mol. The “Kq (bimolecular quenching rate constant)” value at SARS-CoV-2 3CL^pro [6] (τ0 about 10^-8 s) worked out at 3.96e+12 M⁻¹ s⁻¹. Also, the type of inhibition entry at SARS-CoV-2 3CL^pro [7] is reported as “non-competitive inhibitor”.
